Screening data (PubChem)
SENP8 block-1: blocks human SENP8 cleavage of Nedd8 substrate; AID 602440; Q96LD8; hit rate 0.64% among 360,000; recombinant SENP8, Nedd8 substrate fluorescence; inhibition, % at 20 µM; in the data active = inhibition mostly above about 40%, no sharp cut-off; inactive = mostly below about 27%
UCH37 inh: human UCH37 deubiquitinating enzyme inhibition. Q9Y5K5. purified proteasome/UCH37, Ub-AMC cleavage fluorescence. inhibition, % (no concentration beside the values). hit rate 0.33% among 330,000. AID 588478;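 active = mean inhibition over replicate wells above about 20%, limit read from the data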;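 also: 0% = compound-free wells with enzyme and 100% = wells lacking proteasome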
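Material: Human UCH37 enzyme supplied as purified proteasome complex | Schedule: 30 min compound-proteasome preincubation then 25 min substrate reaction, room temperature | Detection: AMC fluorescence from Ub-AMC cleavage, excitation 355 nm, emission 460 nm | Benchmarks: Wells without proteasome as full block, compound-free enzyme plus substrate as uninhibited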
SENP6 inh: blocks the human protease SENP6; hit rate 1.8% among 330,000; inhibition, % at 10 µM; Q9GZR1; Recombinant SENP6 catalytic domain, aminoluciferin luminescence;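 active = inhibition above about 50% at the single tested dose, limit read from the data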;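 also: plate controls were DMSO wells with enzyme for no effect and DMSO wells lacking enzyme for full effect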
Target sequence (Q9GZR1 628-1112 limits assumed): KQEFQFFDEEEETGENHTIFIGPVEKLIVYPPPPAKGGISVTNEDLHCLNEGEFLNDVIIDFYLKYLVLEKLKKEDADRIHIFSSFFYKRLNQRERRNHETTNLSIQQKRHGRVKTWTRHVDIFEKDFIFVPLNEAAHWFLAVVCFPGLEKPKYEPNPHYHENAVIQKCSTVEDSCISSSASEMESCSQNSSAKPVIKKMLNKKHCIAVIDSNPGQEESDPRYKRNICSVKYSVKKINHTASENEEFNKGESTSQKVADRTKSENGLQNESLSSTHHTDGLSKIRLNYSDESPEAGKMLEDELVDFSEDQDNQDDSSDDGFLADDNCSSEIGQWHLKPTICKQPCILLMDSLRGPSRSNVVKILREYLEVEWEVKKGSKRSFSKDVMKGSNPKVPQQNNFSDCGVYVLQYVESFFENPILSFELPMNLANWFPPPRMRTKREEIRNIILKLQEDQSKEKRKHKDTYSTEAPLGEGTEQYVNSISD
SENP1 FRET inh: SENP1 (human) catalytic domain inhibition | Q9P0U3 | recombinant SENP1 catalytic domain, CyPet-SUMO1-YPet FRET cleavage | inhibition, % at 10 µM | hit rate 0.21% among 360,000;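 active = inhibition at least 30% at 10 µM, raw YFP signal under a set limit, fluorescence ratio 0.5 to 1.5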;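 also: 0% = enzyme with DMSO and 100% = no enzyme wells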
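Controls: no-enzyme wells low, DMSO-plus-enzyme wells high control. Test system: human recombinant His6-tagged SENP1 catalytic domain enzyme. Reagent: SFCypet-SUMO1-SFYpet FRET protein substrate, 25 nM final. Doses: one dose per compound, 10 µM, 0.5% DMSO. Detection: FRET, CFP and YFP emission. Timing: 50 min reaction at room temperature.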
SENP7 inh: inhibitors of human SENP7 protease; Q9BQF6; recombinant SENP7, Z-RLRGG-aminoluciferin luminescence, 40 min; inhibition, % at 5 µM; hit rate 1.5% among 330,000; AID 434973;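 active = inhibition above about 50% at the single test dose, limit read from the data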;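 also: plate controls were DMSO with enzyme for no effect and no enzyme buffer wells for full effect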
SENP8 block-2: blocks the human protease SENP8. purified SENP8, Z-RLRGG-aminoluciferin cleavage, luminescence. inhibition, % at 10 µM. hit rate 1.2% among 330,000; in the data active = inhibition above about 50%
SENP8 conf: human SENP8 inhibition, confirmed. shares compounds with SENP7 inh. Recombinant SENP8, Z-RLRGG-aminoluciferin luminescence, 60 min. inhibition, % at 12.5 µM. hit rate 40% among 6,200;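 active = mean inhibition across replicates above about 50%, limit read from the data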
SENP6 conf: human SENP6 inhibition, confirmed | shares compounds with SENP7 inh | recombinant SENP6, Z-RLRGG-aminoluciferin luminescence | inhibition, % at 12.5 µM | hit rate 58% among 6,200 | AID 488915
SENP7 conf: human SENP7 inhibition, confirmed; shares compounds with SENP7 inh; recombinant SENP7, Z-RLRGG-aminoluciferin luminescence, 40 min; inhibition, % at 12.5 µM; hit rate 69% among 6,200; AID 488917
Casp3 SENP sel: caspase-3 inhibition (SENP selectivity assay) | shares compounds with SENP7 inh | purified caspase-3, Z-DEVD-aminoluciferin luminescence, 60 min | inhibition, % at 12.5 µM | hit rate 60% among 6,200 | AID 488918;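 active = mean inhibition above about 50%, limit read from the data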;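 also: plate controls were enzyme with DMSO for no effect and wells without caspase-3 for full effect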
SENP luc ctr: luminescence interference (SENP counter-screen); hit rate 39% among 6,200; AID 488919; shares compounds with SENP7 inh; Pre-incubated SENP8/Z-RLRGG-aminoluciferin, luciferase luminescence interference; inhibition, % at 12.5 µM;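 active = mean inhibition above about 50% when retested at one dose, limit read from the data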;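 also: plate controls were DMSO wells with completed reaction for no effect and substrate without enzyme for full effect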
Active calls of the source: *; i = inactive; x = no result shown. Compounds with a hit are over-represented: about 2.6% of the library has one in this group of screens.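 The calls were made as follows, unless noted: active = mean inhibition above about 50% in the one-dose retest (limit read from the data); inactive = the rest.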

SMILES	SENP8 block-1	UCH37 inh	SENP6 inh	SENP1 FRET inh	SENP7 inh	SENP8 block-2	SENP8 conf	SENP6 conf	SENP7 conf	Casp3 SENP sel	SENP luc ctr
O=[N+]([O-])c1cc2c(cc1C=Nn1cnnc1)OCO2	x	4	x	x	x	x	x	x	x	x	x
Cc1nc(C2COc3ccccc3O2)sc1C(=O)O (centres undefined)	3	2	88*	3	80*	84*	90*	91*	99*	97*	88*
O=C(Cc1ccc(Cl)cc1)c1ccc(O)cc1	23	3	51*	-1	5	42	55*	50	79*	46	63*
COc1ccc(C(=O)Nc2ccccc2C(N)=O)cc1	-23	1	65*	2	37	5	22	19	68*	65*	53*
Cc1cccc(NC(=O)c2c(O)c3ccccc3[nH]c2=O)c1	-75	-137	-1	0	-1	-9	x	x	x	x	x
CC(=Nc1ccc(C)cc1C)c1sc2ccccc2c1O	-25	3	78*	-27	66*	65*	71*	80*	91*	60*	17
N#C/C(=C/c1ccc(Br)o1)C(N)=O	5	19	-14	-21	-10	-12	x	x	x	x	x
S=c1[nH]nc(-c2cccc(Cl)c2)n1N=Cc1ccco1	x	3	x	x	x	x	x	x	x	x	x
NC(=O)c1c(NC(=O)c2ccccc2)sc2c1CCN(Cc1ccccc1)C2	-402	-205	-8	-30	0	2	x	x	x	x	x
CC(=NNC(=O)CC#N)C1COc2ccccc2O1 (centres undefined)	x	0	x	x	x	x	x	x	x	x	x
O=C(O)c1ccccc1NSc1ccccc1[N+](=O)[O-]	6	2	-17	1	-7	-8	x	x	x	x	x
CN(C)c1ccc(-c2cc3ccccc3c(=O)o2)cc1	-498	-32	77*	-29	66*	84*	20	21	27	36	15
COc1ccc(/C=C/C(=O)c2ccccc2O)cc1	11	2	81*	1	67*	64*	88*	84*	84*	35	46
CCC(=O)NCC(c1cccs1)S(=O)(=O)c1ccc(C)cc1 (centres undefined)	1	1	1	1	7	-15	x	x	x	x	x
N#Cc1c(C(F)(F)F)cc(-c2ccc(Cl)cc2)[nH]c1=O	-313	i	51*	-155	23	69*	-26	13	39	16	41
Cc1ccc(C(=O)CC(c2cccs2)S(=O)(=O)c2ccc(C)cc2)cc1 (centres undefined)	30	4	62*	1	63*	-4	7	8	-4	4	4
COc1ccc(C=NNC2=NCCCCC2)c(OC)c1	x	2	x	x	x	x	x	x	x	x	x
O=C(c1cc(-c2ccccc2Cl)on1)N1CCCC1	9	0	72*	1	63*	57*	9	64*	90*	78*	66*
N/C(=N\OC(=O)c1ccccc1Br)c1cccc([N+](=O)[O-])c1	24	x	85*	2	82*	66*	59*	52*	83*	51*	66*
O=C(Nc1ccccn1)c1ccc(Br)s1	8	2	67*	2	65*	38	66*	63*	88*	76*	67*
Cc1cccc(-c2cc3nc(-c4ccccc4)cc(=O)n3[nH]2)c1	-292	-52	89*	-5	51*	88*	14	74*	27	17	5
N#CC(=C1CCCC1)c1nc(-c2cc3ccccc3oc2=O)cs1	-297	-31	-13	2	16	-16	x	x	x	x	x
O=C1/C(=C\c2ccc(O)cc2)SC(=S)N1Cc1ccccc1	2	x	72*	59	8	78*	60*	82*	84*	20	36
O=C(NCCC1=CCCCC1)c1ccc(Cl)c(S(=O)(=O)Nc2ccccc2)c1	16	13	-37	2	-4	-8	x	x	x	x	x
Cc1nc(Cl)cc(N/N=C/c2ccc(O)cc2O)n1	-9	x	97*	15	95*	93*	92*	92*	100*	92*	92*
SMILES	SENP8 block-1	UCH37 inh	SENP6 inh	SENP1 FRET inh	SENP7 inh	SENP8 block-2	SENP8 conf	SENP6 conf	SENP7 conf	Casp3 SENP sel	SENP luc ctr
CC(=O)Nc1ccc(S(=O)(=O)NN=Cc2ccc(C)s2)cc1	x	4	x	x	x	x	x	x	x	x	x
CS(=O)(=O)c1ccc2nc(NC(=O)c3ccccc3)sc2c1	-42	-1	88*	2	88*	78*	14	80*	94*	88*	24
CC(C)N1C(=O)S/C(=C\c2ccc(-c3ccc(Cl)c(C(=O)O)c3)o2)C1=O	-191	5	91*	-36	77*	86*	94*	94*	99*	38	90*
CC(C)C(=O)Nc1cccc(S(=O)(=O)NC2=NCCC2)c1	15	x	x	4	x	x	x	x	x	x	x
O=C(NC(=S)Nc1ccccc1C(=O)O)c1ccc2ccccc2c1	-104	-10	67*	1	1	-5	14	8	7	18	21
COc1cc(/C=C(/C#N)c2nc3ccccc3[nH]2)ccc1OC(=O)c1ccco1	-296	-42	84*	-18	70*	78*	52*	70*	99*	84*	37
O=C(COc1ccc(Cl)cc1Cl)Nc1cccc(-c2ccc(N3CCOCC3)nn2)c1	-24	4	2	0	76*	-6	8	9	-3	5	-1
COc1ccc2sc(C)cc(=O)c2c1	-482	x	x	-3	x	x	x	x	x	x	x
CC(=O)c1ccc(N=Nc2ccc(N(C)C)cc2)cc1	37	1	54*	2	93*	75*	16	25	16	53*	13
Oc1c(Br)cc(C2N=C(c3ccccc3)NO2)cc1Br (centres undefined)	-26	4	98*	3	9	81*	-21	88*	96*	79*	91*
Cc1snc(SCC(=O)NN=C(N)COc2ccc(F)cc2)c1C#N	x	0	x	x	x	x	x	x	x	x	x
CCc1ccc(C=NNC(=O)c2cc(-c3ccccc3OC)nc3ccccc23)s1	x	0	x	x	x	x	x	x	x	x	x
